Results from ChEMBL document CHEMBL5108058 (J Med Chem, 2022).

Experiments:
[1] = Oral bioavailability in CD-1 mouse at 100 mg/kg measured at 0.5 to 3 hrs; assay type: ADME, organism-based; settings: in vivo, time 0.5-3 hrs
Outline: (§1)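 Male CD-1 mice, 4 weeks old, given 100 mg/kg by intragastric gavage in DOPS liposomal formulation (1 mM DOPS final). Tail-vein blood sampled at 0.5, 1 and 3 h; terminal heart blood, BALF and lungs at 5 h. EDTA plasma kept at −80 °C until analysis; parameters by non-compartmental analysis.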

[2] = Cmax in CD-1 mouse lung at 25 mg/kg, INH using nebulizer measured at 0.25 to 24 hrs; assay type: ADME, organism-based; set-up: dose 25 mg/kg, time 0.25-24 hrs, route inh; settings: inhaled or intranasal
Outline: (§2)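 Male outbred CD-1 mice, 4 weeks old. Compound in a DOPS liposomal formulation (1 mM DOPS final), 25 mg/kg by nebulizer inhalation. Mice euthanized at 0.25, 0.5, 1, 2, 4, 8 and 24 h for heart blood (EDTA plasma), bronchoalveolar lavage and lung homogenate. ELF levels derived from BALF by urea method; non-compartmental PK analysis.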

[3] = AUC (0 to t) in CD-1 mouse plasma at 25 mg/kg, INH using nebulizer measured at 0.25 to 24 hrs; assay type: ADME, organism-based; set-up: time lower 0.25 hrs, dose 25 mg/kg, time upper 24 hrs, route inh; settings: in vivo, inhaled_or_intranasal; outline: as §2
[4] = Observed apparent volume of distribution in CD-1 mouse plasma at 100 mg/kg, po measured at 0.5 to 3 hrs; assay type: ADME, organism-based; settings: in vivo, time 0.5-3 hrs; outline: as §1
[5] = Cmax in CD-1 mouse Epithelial lining fluid at 25 mg/kg, INH using nebulizer measured at 0.25 to 24 hrs; assay type: ADME, organism-based; set-up: time lower 0.25 hrs, dose 25 mg/kg, time upper 24 hrs, route inh; settings: in vivo, inhaled_or_intranasal; outline: as §2
[6] = Half life in CD-1 mouse plasma at 100 mg/kg, po measured at 0.5 to 3 hrs; assay type: ADME, organism-based; settings: in vivo, time 0.5-3 hrs; outline: as §1
SARS-CoV-2 [7] = experiment: Antiviral activity against SARS-CoV-2-GHB-03021/2020 infected in African green monkey Vero E6 cells assessed as reduction in cytopathic effect pre-infected with virus on day 0 followed by compound addition on day 1 and measured after 4 days post infection in presence of CP-100356 by MTS assay; assay type: functional, organism-based; settings: Severe acute respiratory syndrome coronavirus 2, GHB-03021/2020, Vero C1008
SARS-CoV-2 [8] = experiment: Antiviral activity against SARS-Cov2 […] infected in Calu-3 cells assessed as reduction in viral particle release measured after 24 hrs; assay type: functional, organism-based; settings: Severe acute respiratory syndrome coronavirus 2, Calu-3, 24 h
SARS-CoV-2 [9] = experiment: Antiviral activity against SARS-CoV-2-alphaB.1.1.7 infected in human A549 cells expressing ACE2 and TMPRSS2 assessed as reduction in cytopathic effect pre-infected with virus on day 0 followed by compound addition on day 1 and measured after 4 days post infection by MTS assay; assay type: functional, organism-based; settings: Severe acute respiratory syndrome coronavirus 2, alphaB.1.1.7, A549
[10] = Observed apparent volume of distribution in CD-1 mouse plasma at 25 mg/kg, INH using nebulizer measured at 0.25 to 24 hrs; assay type: ADME, organism-based; settings: in vivo, inhaled_or_intranasal, time 0.25-24 hrs; outline: as §2
[11] = AUC (0 to t) in CD-1 mouse Epithelial lining fluid at 25 mg/kg, INH using nebulizer measured at 0.25 to 24 hrs; assay type: ADME, organism-based; set-up: time upper 24 hrs, dose 25 mg/kg, time lower 0.25 hrs, route inh; settings: in vivo, inhaled_or_intranasal; outline: as §2
[12] = AUC (0 to t) in CD-1 mouse BALF at 25 mg/kg, INH using nebulizer measured at 5 hrs; assay type: ADME, organism-based, Bronchoalveolar lavage; set-up: dose 25 mg/kg, time 5 hrs, route inh; settings: in vivo, inhaled_or_intranasal
[13] = Cmax in CD-1 mouse BALF at 25 mg/kg, INH using nebulizer measured at 5 hrs; assay type: ADME, organism-based, Bronchoalveolar lavage; set-up: time 5 hrs, dose 25 mg/kg, route inh; settings: in vivo, inhaled_or_intranasal
[14] = AUC (0 to t) in CD-1 mouse plasma at 100 mg/kg, po measured at 0.5 to 3 hrs; assay type: ADME, organism-based; set-up: time lower 0.5 hrs, dose 100 mg/kg, time upper 3 hrs, route po; settings: in vivo; outline: as §1
[15] = Cmax in CD-1 mouse plasma at 25 mg/kg, INH using nebulizer measured at 0.25 to 24 hrs; assay type: ADME, organism-based; set-up: dose 25 mg/kg, time 0.25-24 hrs, route inh; settings: in vivo, inhaled_or_intranasal; outline: as §2
SARS-CoV-2 [16] = experiment: Antiviral activity against SARS-CoV-2-BetaCoV/belgium/GHB-03021/2020 infected in human Huh-7 cells assessed as reduction in cytopathic effect pre-infected with virus on day 0 followed by compound addition on day 1 and measured after 4 days post infection by MTT assay; assay type: functional, organism-based; settings: Severe acute respiratory syndrome coronavirus 2, BetaCoV/belgium/GHB-03021/2020, Huh-7
[17] = MRT in CD-1 mouse plasma at 100 mg/kg, po measured at 0.5 to 3 hrs; assay type: ADME, organism-based; settings: in vivo, time 0.5-3 hrs; outline: as §1
[18] = Apparent oral clearance in CD-1 mouse plasma at 25 mg/kg, INH using nebulizer measured at 0.25 to 24 hrs; assay type: ADME, organism-based; settings: time 0.25-24 hrs; outline: as §2
[19] = Tmax in CD-1 mouse plasma at 25 mg/kg, INH using nebulizer measured at 0.25 to 24 hrs; assay type: ADME, organism-based; settings: in vivo, inhaled_or_intranasal, time 0.25-24 hrs; outline: as §2
[20] = Tmax in CD-1 mouse plasma at 100 mg/kg, po measured at 0.5 to 3 hrs; assay type: ADME, organism-based; settings: in vivo, time 0.5-3 hrs; outline: as §1
Vero C1008 = experiment: Cytotoxicity against African green monkey Vero E6 cells assessed as reduction in cell viability; assay type: toxicity, cell-based; settings: chlorocebus sabaeus
Outline: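 VeroE6-eGFP cells maintained in DMEM with 10% FBS and G418. Compound toxicity measured without virus by standard MTS assay in parallel with the antiviral test. At least two independent dose–response curves.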

[21] = Cmax in CD-1 mouse plasma at 100 mg/kg, po measured at 0.5 to 3 hrs; assay type: ADME, organism-based; set-up: time 0.5-3 hrs, dose 100 mg/kg, route po; settings: in vivo; outline: as §1
SARS-CoV-2 [22] = experiment: Antiviral activity against SARS-Cov2 […] infected in Calu-3 cells assessed as viral plaque reduction; assay type: functional, organism-based; settings: Severe acute respiratory syndrome coronavirus 2, Calu-3

CC(C)(C)OC(=O)Nc1cccn([C@@H](CC2CC2)C(=O)N[C@@H](C[C@@H]2CCNC2=O)C(=O)C(=O)NCc2ccccc2)c1=O
bioavailability [1]: 17%
Cmax [2]: 262000 ng/g
AUCt [3]: 2.89663 µg·h/mL
Vz/F [4]: 131.34 L/kg
Cmax [5]: 433520 ng/mL
t1/2 [6]: 1.3 h
EC50 (SARS-CoV-2 [7]): 1300 nM
EC50 (SARS-CoV-2 [8]): 2400 nM
EC50 (SARS-CoV-2 [9]): 840 nM
Vz/F [10]: 141.07 L/kg
AUCt [11]: 1042.34 µg·h/mL
AUCt [12]: 5.1622 µg·h/mL
Cmax [13]: 2330.33 ng/mL
AUCt [14]: 1.06149 µg·h/mL
Cmax [15]: 236.47 ng/mL
EC50 (SARS-CoV-2 [16]): 3400 nM
MRT [17]: 2.57 h
CL/F [18]: 83.9 mL/min/kg
Tmax [19]: 0.33 h
Tmax [20]: 2.5 h
CC50 (Vero C1008): > 100000 nM
Cmax [21]: 357 ng/mL

CC(C)(C)OC(=O)Nc1cccn(C(CC2CC2)C(=O)N[C@@H](C[C@@H]2CCNC2=O)C(=O)C(=O)NCc2ccccc2)c1=O (mixture of isomers)
EC50 (SARS-CoV-2 [22]): 4000 nM
